Experiments:
HT-29 = assay: cells; settings: Homo sapiens, HT-29, 72 h
A549 [1] = assay: cells; settings: Homo sapiens, A549, 72 h
MDA-MB-231 = assay: Cytotoxicity against human MDA-MB-231 cells assessed as inhibition of cell proliferation measured after 72 hrs by MTT assay; type: functional, cell-based; settings: MDA-MB-231, 72 h
MKN-45 = assay: Cytotoxicity against human MKN-45 cells assessed as inhibition of cell proliferation measured after 72 hrs by MTT assay; type: functional, cell-based; settings: MKN-45, 72 h
A549 [2] = assay: Induction of apoptosis in human A549 cells assessed as early apoptosis at 1 uM measured after 12 hrs by Annexin V-FITC/ Propidium iodide stain based flow cytometry assay relative to control; type: functional
How it was run: (§1)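 Cells double-stained with FITC-annexin V and propidium iodide, then flow cytometry gave the percentages of early and late apoptotic cells.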

A549 [3] = assay: Induction of apoptosis in human A549 cells assessed as late apoptosis at 1 uM measured after 12 hrs by Annexin V-FITC/ Propidium iodide stain based flow cytometry assay relative to control; type: functional
How it was run: as §1

| IC50 (HT-29) | IC50 (A549 [1]) | Compound | IC50 (MDA-MB-231) | IC50 (MKN-45) | Activity (A549 [2]) | Activity (A549 [3]) |
| --- | --- | --- | --- | --- | --- | --- |
| 23.7 µM | 20.4 µM | COc1cc2nccc(Oc3ccc(N/C(Cc4ccccc4)=N\S(=O)(=O)Cc4ccc(F)cc4)cc3F)c2cc1OC | 32.5 µM |  |  |  |
| 8.26 µM | 7.55 µM | CCCCC/C(=N\S(=O)(=O)Cc1ccccc1)Nc1ccc(Oc2ccnc3cc(OC)c(OC)cc23)c(F)c1 | 12.8 µM | 9.28 µM |  |  |
|  |  | COc1cc2c(Oc3ccc(NC(=O)C4(C(=O)Nc5ccc(F)cc5)CC4)cc3F)ccnc2cc1OCCCN1CCOCC1 [FORETINIB] |  |  | 11.25% | 22.9% |
| 1.68 µM | 1.42 µM | COCC/C(=N\S(=O)(=O)Cc1ccc(F)cc1)Nc1ccc(Oc2ccnc3cc(OC)c(OC)cc23)c(F)c1 | 4.24 µM | 2.15 µM |  |  |
| 8.03 µM | 7.14 µM | COCC/C(=N\S(=O)(=O)Cc1ccc(Br)cc1)Nc1ccc(Oc2ccnc3cc(OC)c(OC)cc23)c(F)c1 | 12.1 µM | 11.3 µM |  |  |
| 0.74 µM | 0.61 µM | COCC/C(=N\S(=O)(=O)Cc1ccc(Cl)c(Cl)c1)Nc1ccc(Oc2ccnc3cc(OCCCN4CCN(C)CC4)c(OC)cc23)c(F)c1 | 1.35 µM | 0.82 µM |  |  |
| 9.63 µM | 8.68 µM | CCCCC/C(=N\S(=O)(=O)Cc1ccccc1)Nc1ccc(Oc2ccnc3ccsc23)c(F)c1 | 15.3 µM | 11.5 µM |  |  |
| 11.2 µM | 10.1 µM | COc1cc2nccc(Oc3ccc(N/C(Cc4ccsc4)=N\S(=O)(=O)Cc4ccc(F)cc4)cc3F)c2cc1OC | 19.5 µM | 11.9 µM |  |  |
| 14.5 µM | 12.2 µM | COc1cc2nccc(Oc3ccc(N/C(CC4CCCCC4)=N\S(=O)(=O)Cc4ccccc4)cc3F)c2cc1OC | 20.4 µM | 16.3 µM |  |  |
| 0.55 µM | 0.38 µM | COCC/C(=N\S(=O)(=O)Cc1ccc(Cl)cc1)Nc1ccc(Oc2ccnc3cc(OCCCN4CCC(C)CC4)c(OC)cc23)c(F)c1 | 1.56 µM | 0.76 µM |  |  |
| 3.52 µM | 3.14 µM | COCC/C(=N\S(=O)(=O)Cc1ccccc1)Nc1ccc(Oc2ccnc3cc(OC)c(OC)cc23)c(F)c1 | 6.64 µM | 4.05 µM |  |  |
| 0.59 µM | 0.47 µM | COCC/C(=N\S(=O)(=O)Cc1ccc(Cl)c(Cl)c1)Nc1ccc(Oc2ccnc3cc(OCCCN4CCOCC4)c(OC)cc23)c(F)c1 | 1.04 µM | 0.72 µM |  |  |
| 4.85 µM | 4.15 µM | COCC/C(=N\S(=O)(=O)Cc1ccccc1C)Nc1ccc(Oc2ccnc3cc(OC)c(OC)cc23)c(F)c1 | 8.19 µM | 5.16 µM |  |  |
| 15.5 µM | 13.2 µM | COc1cc2nccc(Oc3ccc(N/C(Cc4cccnc4)=N\S(=O)(=O)Cc4ccc(F)cc4)cc3F)c2cc1OC | 22.3 µM | 18.6 µM |  |  |
| 5.18 µM | 4.6 µM | CCCCC/C(=N\S(=O)(=O)Cc1ccc(F)cc1)Nc1ccc(Oc2ccnc3cc(OC)c(OC)cc23)c(F)c1 | 9.04 µM | 5.54 µM |  |  |
| 2.47 µM | 2.14 µM | COCC/C(=N\S(=O)(=O)Cc1cccc(F)c1)Nc1ccc(Oc2ccnc3cc(OC)c(OC)cc23)c(F)c1 | 5.34 µM | 3.52 µM |  |  |
| 0.88 µM | 0.72 µM | COCC/C(=N\S(=O)(=O)Cc1ccc(Cl)c(Cl)c1)Nc1ccc(Oc2ccnc3cc(OCCCN4CCC(C)CC4)c(OC)cc23)c(F)c1 | 1.98 µM | 1.15 µM |  |  |
| 10.3 µM | 9.43 µM | COc1cc2nccc(Oc3ccc(N/C(CC4CCCCC4)=N\S(=O)(=O)Cc4ccc(F)cc4)cc3F)c2cc1OC | 19.7 µM | 15.2 µM |  |  |
| 18.6 µM | 17.3 µM | CCCCC/C(=N\S(=O)(=O)Cc1ccccc1)Nc1ccc(Oc2ncnc3ccsc23)c(F)c1 | 25.6 µM | 21.9 µM |  |  |
| 4.12 µM | 3.76 µM | COc1cc2nccc(Oc3ccc(N/C(C)=N/S(=O)(=O)Cc4ccc(F)cc4)cc3F)c2cc1OC | 7.65 µM | 4.55 µM |  |  |

| IC50 (HT-29) | IC50 (A549 [1]) | Compound | IC50 (MDA-MB-231) | IC50 (MKN-45) | Activity (A549 [2]) | Activity (A549 [3]) |
| --- | --- | --- | --- | --- | --- | --- |
| 0.78 µM | 0.67 µM | COCC/C(=N\S(=O)(=O)Cc1ccc(Cl)c(Cl)c1)Nc1ccc(Oc2ccnc3cc(OCCCN4CCCCC4)c(OC)cc23)c(F)c1 | 0.93 µM | 0.88 µM |  |  |
| 0.41 µM | 0.35 µM | COCC/C(=N\S(=O)(=O)Cc1ccc(Cl)cc1)Nc1ccc(Oc2ccnc3cc(OCCCN4CCCCC4)c(OC)cc23)c(F)c1 | 1.12 µM | 0.65 µM |  |  |
| 16.5 µM | 14.3 µM | COc1cc2nccc(Oc3ccc(N/C(Cc4ccsc4)=N\S(=O)(=O)Cc4ccccc4)cc3F)c2cc1OC | 23.8 µM |  |  |  |
| 20.6 µM | 18.1 µM | COc1cc2nccc(Oc3ccc(N/C(Cc4cccnc4)=N\S(=O)(=O)Cc4ccccc4)cc3F)c2cc1OC | 28.3 µM | 22.9 µM |  |  |
| 0.36 µM | 0.32 µM | COCC/C(=N\S(=O)(=O)Cc1ccc(Cl)cc1)Nc1ccc(Oc2ccnc3cc(OCCCN4CCN(C)CC4)c(OC)cc23)c(F)c1 | 1.24 µM | 0.61 µM |  |  |
| 22.1 µM | 18.6 µM | CCCCC/C(=N\S(=O)(=O)Cc1ccc(F)cc1)Nc1ccc(Oc2ncnc3cc(OC)c(OC)cc23)c(F)c1 | 31.8 µM | 23.4 µM |  |  |
| 4.05 µM | 3.53 µM | CCCCOc1cc2nccc(Oc3ccc(N/C(CCOC)=N/S(=O)(=O)Cc4ccc(Cl)c(Cl)c4)cc3F)c2cc1OC | 7.19 µM | 4.36 µM |  |  |
| 3.16 µM | 2.85 µM | COCC/C(=N\S(=O)(=O)Cc1ccccc1F)Nc1ccc(Oc2ccnc3cc(OC)c(OC)cc23)c(F)c1 | 5.67 µM | 3.26 µM |  |  |
| 32.6 µM | 28.4 µM | COc1cc2nccc(Oc3ccc(N/C(Cc4ccccc4)=N\S(=O)(=O)Cc4ccccc4)cc3F)c2cc1OC |  | 26.3 µM |  |  |
| 2.85 µM | 2.56 µM | CCCCOc1cc2nccc(Oc3ccc(N/C(CCOC)=N/S(=O)(=O)Cc4ccc(Cl)cc4)cc3F)c2cc1OC | 5.46 µM | 3.05 µM |  |  |
| 13.2 µM | 11.3 µM | COCC/C(=N\S(=O)(=O)Cc1ccc(C(F)(F)F)cc1)Nc1ccc(Oc2ccnc3cc(OC)c(OC)cc23)c(F)c1 | 20.4 µM | 15.3 µM |  |  |
| 0.91 µM | 0.62 µM | COCC/C(=N\S(=O)(=O)Cc1ccc(Cl)cc1)Nc1ccc(Oc2ccnc3cc(OC)c(OC)cc23)c(F)c1 | 2.32 µM | 1.05 µM |  |  |
| 30.5 µM | 27.1 µM | CCCCC/C(=N\S(=O)(=O)Cc1ccccc1)Nc1ccc(Oc2ncnc3cc(OC)c(OC)cc23)c(F)c1 |  |  |  |  |
| 8.74 µM | 8.02 µM | COCC/C(=N\S(=O)(=O)Cc1ccc(C)cc1)Nc1ccc(Oc2ccnc3cc(OC)c(OC)cc23)c(F)c1 | 13.7 µM | 9.75 µM |  |  |
| 5.85 µM | 5.16 µM | COc1cc2nccc(Oc3ccc(N/C(C)=N/S(=O)(=O)Cc4ccccc4)cc3F)c2cc1OC | 9.29 µM | 5.99 µM |  |  |
| 8.02 µM | 7.54 µM | COCC/C(=N\S(=O)(=O)Cc1cccc(C)c1)Nc1ccc(Oc2ccnc3cc(OC)c(OC)cc23)c(F)c1 | 13.1 µM | 9.15 µM |  |  |
| 0.88 µM | 0.71 µM | COCC/C(=N\S(=O)(=O)Cc1ccc(Cl)c(Cl)c1)Nc1ccc(Oc2ccnc3cc(OC)c(OC)cc23)c(F)c1 | 3.32 µM | 1.16 µM |  |  |
| 11.2 µM | 10.3 µM | CCCCC/C(=N\S(=O)(=O)Cc1ccc(F)cc1)Nc1ccc(Oc2ncnc3ccsc23)c(F)c1 | 16.8 µM | 12.5 µM |  |  |
| 7.06 µM | 6.23 µM | CCCCC/C(=N\S(=O)(=O)Cc1ccc(F)cc1)Nc1ccc(Oc2ccnc3ccsc23)c(F)c1 | 14.6 µM | 9.17 µM |  |  |
